This passage reports Activity and UI results from ChEMBL document CHEMBL6134766, “Design, synthesis, and evaluation of benzhydrylpiperazine-based novel dual COX-2/5-LOX inhibitors with anti-inflammatory and anti-cancer activity” (RSC Med Chem, 2025).

For data set [1], the system named is Rattus norvegicus. In words: Cardio-protective activity in ISO-treated Wistar rat assessed as decrease in serum CK-MB level at 10 mg/kg, po. Format: functional, organism-based. An outline of the steps: (§1)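 Rats (n = 6/group) given ISO 100 mg kg−1 s.c., then oral test compound in 0.3% CMC; vehicle controls. Retro-orbital blood, serum separated at 4000 rpm, 4 °C, 10 min; LDH and CK-MB by commercial kits; mean ± SD.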

Data set [2] relates to Rattus norvegicus. In words: Cardio-protective activity in ISO-treated Wistar rat assessed as decrease in serum LDH level at 10 mg/kg, po. In kind it is functional, organism-based. An outline of the steps: as §1
The test system of data set [3] is Rattus norvegicus. In words: Anti-inflammatory activity in arachidonic acid-induced paw edema Wistar rat model assessed as swelling thickness of paw at 10 mg/kg, po measured after 1 hr by digital vernier caliper (reference value: 6.51 +/- 0.37 millimeter). Format: functional.
Data set [4] has as its system Rattus norvegicus. In words: Anti-inflammatory activity in arachidonic acid-induced paw edema Wistar rat model assessed as protection against swelling thickness of paw at 10 mg/kg, po measured after 1 hr by digital vernier caliper (reference value: 0 %). In kind it is functional.
Data set [5] concerns Rattus norvegicus. In words: Anti-inflammatory activity in carrageenan-induced paw edema Wistar rat model assessed as swelling thickness of paw at 10 mg/kg, po measured immediately by digital vernier caliper (reference value: 3.48 +/- 0.21 millimeter). Format: functional. On the technique in general: Carrageenan injected into the paw causes an acute inflammation.
In data set [6] the test system is Rattus norvegicus. Briefly: Anti-inflammatory activity in carrageenan-induced paw edema Wistar rat model assessed as increase in IL-10 level in paw tissue at 10 mg/kg, po measured for 6 hrs by ELISA. In kind it is functional, organism-based. An outline of the steps:
(§2)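 Paw tissue taken from carrageenan-edema rats dosed orally at 5, 10 or 20 mg kg−1. Tissue rinsed in PBS pH 7.4, minced, homogenized, filtered and centrifuged at 2000 rpm for 20 min at 4 °C. Supernatant assayed by ELISA for PGE2, IL-6, TNF-α and IL-10. Data as mean ± SD.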

Data set [7] concerns Gastric mucosa. In words: Antioxidant activity in gastric mucosal tissue in Wistar rat assessed as decrease in nitrite level at 10 mg/kg, po. Format: functional, organism-based. An outline of the steps:
(§3)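 Fasted rats (n = 6/group) gavaged once daily for 3 days in 0.3% Na CMC and sacrificed 6 h after the final dose. Randomly chosen stomachs homogenized in cold PBS pH 7.4 and centrifuged at 1000 rpm for 10 min at 4 °C. Supernatant protein measured by Bradford assay; GSH and nitrate then measured by reported methods.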

For data set [8], the system named is Rattus norvegicus. Briefly: Anti-inflammatory activity in carrageenan-induced paw edema Wistar rat model assessed as swelling thickness of paw at 10 mg/kg, po measured after 6 hrs by digital vernier caliper (reference value: 8.33 +/- 0.42 millimeter). In kind it is functional.
Data set [9] has as its system Rattus norvegicus. Briefly: Analgesic activity in acetic acid-induced pain Wistar rat model assessed as number of writhing at 10 mg/kg, po pretreated for 30 mins followed by acetic acid treatment measured for 30 mins by writhing test (reference value: 40.33 +/- 3.01). In kind it is functional. The note with it: time 60 min, 1 h.
The subject of data set [10] is Rattus norvegicus. Briefly: Anti-inflammatory activity in carrageenan-induced paw edema Wistar rat model assessed as swelling thickness of paw at 10 mg/kg, po measured after 2 hrs by digital vernier caliper (reference value: 8.65 +/- 0.53 millimeter). In kind it is functional.
Data set [11] is described as follows: Toxicity in Wistar rat assessed as change in serum AST level at 10 mg/kg, po. Format: organism-based. The note with it: in vivo. An outline of the steps: (§4)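 Rats dosed orally in 0.3% Na CMC; retro-orbital blood clotted at room temperature, serum separated at 2000 rpm, 20 min, 4 °C; ALT, AST, creatinine and urea by commercial kits; n = 6 per group, mean ± SD; Tukey test after repeated-measures one-way ANOVA.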

The subject of data set [12] is Rattus norvegicus. In words: Anti-inflammatory activity in carrageenan-induced paw edema Wistar rat model assessed as swelling thickness of paw at 10 mg/kg, po measured after 1 hr by digital vernier caliper (reference value: 8.47 +/- 0.25 millimeter). Format: functional.
A short description of data set [13]: Toxicity in fasting Wistar rat assessed as ulceration at 10 mg/kg, po via gavage treated for 3 days consecutively by H and E staining based analysis (reference value: 0 %). Format: organism-based. Conditions: in vivo, 72 h, time 3 day. An outline of the steps:
(§5)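 Fasted rats, n = 6/group, gavaged once daily for 3 days in 0.3% Na CMC (vehicle control 0.3% CMC); killed under anaesthesia 6 h after day-3 dose; stomachs saline-washed, mucosa examined with hand lens; ulcer score, index and % ulceration by reported scoring; some stomachs formalin-fixed, H&E stained.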

Data set [14] deals with Rattus norvegicus. In words: Anti-inflammatory activity in carrageenan-induced paw edema Wistar rat model assessed as swelling thickness of paw at 10 mg/kg, po measured after 5 hrs by digital vernier caliper (reference value: 8.47 +/- 0.32 millimeter). In kind it is functional.
Data set [15] has as its system Rattus norvegicus. Briefly: Anti-inflammatory activity in carrageenan-induced paw edema Wistar rat model assessed as swelling thickness of paw at 10 mg/kg, po measured after 3 hrs by digital vernier caliper (reference value: 8.56 +/- 0.45 millimeter). In kind it is functional.
A short description of data set [16]: Toxicity in Wistar rat assessed as change in serum urea level at 10 mg/kg, po. In kind it is organism-based. Conditions: in vivo. An outline of the steps: as §4
Data set [17] in a line: Toxicity in Wistar rat assessed as change in serum ALT level at 10 mg/kg, po. In kind it is organism-based. Conditions: in vivo. An outline of the steps:
as §4

A short description of data set [18]: Toxicity in fasting Wistar rat assessed as ulcer score at 10 mg/kg, po via gavage treated for 3 days consecutively by H and E staining based analysis (reference value: 0). Format: organism-based. Conditions: in vivo, 72 h, time 3 day. An outline of the steps: as §5
For data set [19], the system named is Rattus norvegicus. Briefly: Anti-inflammatory activity in carrageenan-induced paw edema Wistar rat model assessed as decrease in TNF-alpha level in paw tissue at 10 mg/kg, po measured for 6 hrs by ELISA. Format: functional, organism-based. An outline of the steps: as §2
Data set [20] is described as follows: Toxicity in fasting Wistar rat assessed as ulcer index at 10 mg/kg, po via gavage treated for 3 days consecutively by H and E staining based analysis (reference value: 0). Format: organism-based. The note with it: in vivo, 72 h, time 3 day. An outline of the steps:
as §5

In data set [21] the test system is Rattus norvegicus. In words: Anti-inflammatory activity in carrageenan-induced paw edema Wistar rat model assessed as decrease in IL-6 level in paw tissue at 10 mg/kg, po measured for 6 hrs by ELISA. Format: functional, organism-based. An outline of the steps: as §2
Data set [22] concerns Gastric mucosa. Briefly: Antioxidant activity in gastric mucosal tissue in Wistar rat assessed as increase in GSH level at 10 mg/kg, po. In kind it is functional, organism-based. An outline of the steps: as §3
Data set [23] relates to Rattus norvegicus. In words: Anti-inflammatory activity in carrageenan-induced paw edema Wistar rat model assessed as swelling thickness of paw at 10 mg/kg, po measured after 4 hrs by digital vernier caliper (reference value: 8.36 +/- 0.78 millimeter). In kind it is functional.
The nature of data set [24]: Toxicity in Wistar rat assessed as change in serum creatinine level at 10 mg/kg, po. Conditions: in vivo. In kind it is organism-based. An outline of the steps: as §4
The subject of data set [25] is Gastric mucosa. Briefly: Antioxidant activity in gastric mucosal tissue in Wistar rat assessed as increase in SOD level at 10 mg/kg, po. Format: functional, organism-based. An outline of the steps: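 Gastric tissue from fasted rats (dosed orally once daily for 3 days in 0.3% Na CMC) homogenized in cold PBS pH 7.4, centrifuged 1000 rpm, 10 min, 4 °C; protein by Bradford; SOD measured in supernatant per reported procedure.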

The structures appear in SMILES notation. Calls of active or inactive are those of the source. The calls are words filed in the database; no cut-off is given here.

Take `Cc1ccc(-c2cc(C(F)(F)F)nn2-c2ccc(S(N)(=O)=O)cc2)cc1` [CELECOXIB]: the outcome in data set [1] and in [2] was inactive. Further, the Activity stood at 1.79 mm in data set [3] and 72.59% in data set [4].
Take `COc1ccc2c(c1)c(CC(=O)O)c(C)n2C(=O)c1ccc(Cl)cc1` [INDOMETHACIN]: the Activity in data set [5] is recorded as 3.37 mm; in data set [8], 3.29 mm; in data set [9], 16.5; in data set [10] it was 3.73 mm; in data set [11], “Toxic”; in [12], 3.74 mm. In addition, the Activity is listed as 100% in [13]; 3.17 mm in [14]; 3.38 mm in data set [15]; “Toxic” in data set [16]; “Toxic” in data set [17]; 3.041 in [18]. Besides, the figures for the Activity in data set [23] and in data set [24] were 3.14 mm and “Toxic”, respectively. Further, the result in [6], in data set [7], in data set [19], in data set [21], in data set [22] and in data set [25] was Active. Moreover, the UI in [20] is given as 304.16.
